# Measured values from ChEMBL document CHEMBL3526056, “Characterization of in vitro glucuronidation clearance of a range of drugs in human kidney microsomes: comparison with liver and intestinal glucuronidation and impact of albumin” (Drug Metab Dispos, 2012).
# Assays:
# [1] = molecular target: T1, UDP-glucuronosyltransferase 1A9 (Homo sapiens, UniProt O60656); experiment: Drug metabolism in human liver microsomes assessed as UGT1A9-mediated unbound intrinsic glucuronidation clearance at 1 uM after 30 to 60 mins by LC-MS/MS analysis in presence of 1% bovine serum albumin; format: ADME
# T1 sequence (O60656 whole entry): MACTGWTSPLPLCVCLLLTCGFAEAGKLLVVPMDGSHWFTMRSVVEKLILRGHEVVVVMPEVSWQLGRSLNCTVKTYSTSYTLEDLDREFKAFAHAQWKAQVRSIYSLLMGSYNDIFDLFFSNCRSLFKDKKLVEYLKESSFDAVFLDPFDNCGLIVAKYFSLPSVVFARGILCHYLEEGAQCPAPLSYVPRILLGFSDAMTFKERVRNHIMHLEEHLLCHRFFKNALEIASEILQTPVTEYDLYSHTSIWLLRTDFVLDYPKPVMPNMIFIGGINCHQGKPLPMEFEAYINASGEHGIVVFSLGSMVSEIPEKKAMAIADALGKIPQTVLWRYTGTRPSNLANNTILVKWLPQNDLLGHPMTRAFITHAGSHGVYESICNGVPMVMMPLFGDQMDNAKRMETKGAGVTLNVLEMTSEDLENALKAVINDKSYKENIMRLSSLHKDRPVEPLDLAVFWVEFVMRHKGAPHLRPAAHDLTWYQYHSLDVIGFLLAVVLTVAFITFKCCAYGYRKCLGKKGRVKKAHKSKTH
# [2] = Unbound intrinsic glucuronidation clearance in human intestinal microsomes at 1 uM after 30 to 60 mins by LC-MS/MS analysis in presence of UDP-glucuronosyltransferase and 1% bovine serum albumin; format: ADME, Intestine, Microsome
# [3] = Fraction unbound in human intestinal microsomes at 1 uM after 30 to 60 mins by LC-MS/MS analysis; format: ADME, Intestine, Microsome
# [4] = Renal clearance in human; format: ADME, organism-based, Kidney; settings: in vivo
# [5] = molecular target: T1, UDP-glucuronosyltransferase 1A9; experiment: Ratio of UGT1A9-mediated unbound intrinsic glucuronidation clearance in human intestinal microsomes to UGT1A9-mediated unbound intrinsic glucuronidation clearance in human liver microsomes at 1 uM in presence of 1% bovine serum albumin; format: ADME
# [6] = Glucuronidation clearance in human liver microsomes in presence of bovine serum albumin; format: ADME
# [7] = Clearance in iv dosed human; format: ADME, organism-based; settings: in vivo
# Liver microsome [8] = experiment: Fraction metabolized glucuronidation in human liver microsomes in presence of UDP-glucuronosyltransferase and bovine serum albumin; format: ADME
# [9] = molecular target: T1, UDP-glucuronosyltransferase 1A9; experiment: Ratio of UGT1A9-mediated unbound intrinsic glucuronidation clearance in human intestinal microsomes to UGT1A9-mediated unbound intrinsic glucuronidation clearance in human liver microsomes at 1 uM; format: ADME
# [10] = Ratio of unbound intrinsic glucuronidation clearance in human intestinal microsomes in presence of 1% bovine serum albumin to unbound intrinsic glucuronidation clearance in human intestinal microsomes in absence of bovine serum albumin; format: ADME, Intestine, Microsome
# Outline: (§1)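 Unbound intrinsic glucuronidation clearance measured by parent-drug depletion in intestinal or kidney microsomes, once with 1% BSA and once without, under otherwise matched conditions (1 μM drug, pH 7.1 phosphate, 5 mM cofactor, 37°C). Each value was corrected for fu,inc. The ratio is the mean clearance with BSA over the mean without.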
# [11] = molecular target: T1, UDP-glucuronosyltransferase 1A9; experiment: Ratio of UGT1A9-mediated unbound intrinsic glucuronidation clearance in human kidney microsomes to UGT1A9-mediated unbound intrinsic glucuronidation clearance in human intestinal microsomes at 1 uM in presence of 1% bovine serum albumin; format: ADME
# Liver microsome [12] = experiment: Fraction metabolized glucuronidation in human liver microsomes in presence of UDP-glucuronosyltransferase; format: ADME
# [13] = Fraction unbound in human liver microsomes at 1 uM after 30 to 60 mins by LC-MS/MS analysis in presence of 1% bovine serum albumin; format: ADME; settings: liver microsomes
# [14] = Fraction unbound in human liver microsomes at 1 uM after 30 to 60 mins by LC-MS/MS analysis; format: ADME
# [15] = Glucuronidation clearance in human liver microsomes; format: ADME
# [16] = Drug metabolism in human intestinal microsomes assessed as UGT1A8/2B7-mediated unbound intrinsic glucuronidation clearance at 1 uM after 30 to 60 mins by LC-MS/MS analysis in presence of 2% bovine serum albumin; format: ADME, Intestine
# [17] = Unbound intrinsic glucuronidation clearance in human intestinal microsomes at 1 uM after 30 to 60 mins by LC-MS/MS analysis in presence of UDP-glucuronosyltransferase; format: ADME, Intestine, Microsome
# Outline: (§2)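 Alamethicin-activated pooled microsomes (HLM 150 donors; HKM 8; HIM 18). Drug at 1 μM final, preincubated 5 min at 37°C in 0.1 M phosphate pH 7.1 with 3.45 mM MgCl2, 1.15 mM EDTA, 115 μM saccharic acid lactone. Started with […] cofactor (5 mM final), 30–60 min. Cofactor-free controls. Parent depletion by LC-MS/MS, single-exponential k. Corrected by HLM-dialysis fu,inc. Duplicates; n=3 (HIM n=1).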
# [18] = molecular target: T1, UDP-glucuronosyltransferase 1A9; experiment: Ratio of UGT1A9-mediated unbound intrinsic glucuronidation clearance in human kidney microsomes to UGT1A9-mediated unbound intrinsic glucuronidation clearance in human intestinal microsomes at 1 uM; format: ADME
# [19] = Fraction unbound in human plasma
# Liver microsome [20] = experiment: Unbound intrinsic glucuronidation clearance in human liver microsomes at 1 uM after 30 to 60 mins by LC-MS/MS analysis in presence of UDP-glucuronosyltransferase; format: ADME; outline: as §2
# [21] = molecular target: T1, UDP-glucuronosyltransferase 1A9; experiment: Drug metabolism in human kidney microsomes assessed as UGT1A9-mediated unbound intrinsic glucuronidation clearance at 1 uM after 30 to 60 mins by LC-MS/MS analysis in presence of 1% bovine serum albumin; format: ADME
# Liver microsome [22] = experiment: Unbound intrinsic glucuronidation clearance in human liver microsomes at 1 uM after 30 to 60 mins by LC-MS/MS analysis in presence of UDP-glucuronosyltransferase and 1% bovine serum albumin; format: ADME
# [23] = molecular target: T1, UDP-glucuronosyltransferase 1A9; experiment: Drug metabolism in human intestinal microsomes assessed as UGT1A9-mediated unbound intrinsic glucuronidation clearance at 1 uM after 30 to 60 mins by LC-MS/MS analysis; format: ADME, Intestine
# [24] = molecular target: T1, UDP-glucuronosyltransferase 1A9; experiment: Ratio of UGT1A9-mediated unbound intrinsic glucuronidation clearance in human kidney microsomes to UGT1A9-mediated unbound intrinsic glucuronidation clearance in human liver microsomes at 1 uM in presence of 1% bovine serum albumin; format: ADME
# Outline: (§3)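 Unbound intrinsic clearance measured by substrate depletion in kidney and liver microsomes (1 μM drug, 0.1 M phosphate pH 7.1, 5 mM cofactor, 37°C, LC-MS/MS), without or with 1% BSA. Values scaled per g tissue; ratio taken as mean scaled kidney over mean scaled liver value.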
# [25] = molecular target: T1, UDP-glucuronosyltransferase 1A9; experiment: Drug metabolism in human liver microsomes assessed as UGT1A9-mediated unbound intrinsic glucuronidation clearance at 1 uM after 30 to 60 mins by LC-MS/MS analysis; format: ADME
# [26] = molecular target: T1, UDP-glucuronosyltransferase 1A9; experiment: Ratio of UGT1A9-mediated unbound intrinsic glucuronidation clearance in human kidney microsomes to UGT1A9-mediated unbound intrinsic glucuronidation clearance in human liver microsomes at 1 uM; format: ADME; outline: as §3
# [27] = molecular target: T1, UDP-glucuronosyltransferase 1A9; experiment: Drug metabolism in human kidney microsomes assessed as UGT1A9-mediated unbound intrinsic glucuronidation clearance at 1 uM after 30 to 60 mins by LC-MS/MS analysis; format: ADME
# [28] = Ratio of drug level blood to plasma in human; format: ADME; settings: blood and plasma
# [29] = Fraction unbound in human kidney microsomes at 1 uM after 30 to 60 mins by LC-MS/MS analysis; format: ADME
# [30] = Ratio of unbound intrinsic glucuronidation clearance in human kidney microsomes in presence of 1% bovine serum albumin to unbound intrinsic glucuronidation clearance in human kidney microsomes in absence of bovine serum albumin; format: ADME, microsome; outline: as §1
# [31] = Unbound intrinsic glucuronidation clearance in human kidney microsomes at 1 uM after 30 to 60 mins by LC-MS/MS analysis in presence of UDP-glucuronosyltransferase; format: ADME, microsome; outline: as §2
# [32] = Unbound intrinsic glucuronidation clearance in human kidney microsomes at 1 uM after 30 to 60 mins by LC-MS/MS analysis in presence of UDP-glucuronosyltransferase and 1% bovine serum albumin; format: ADME, microsome
smiles,measurement,setting,value
COc1c(C)c2c(c(O)c1C/C=C(\C)CCC(=O)O)C(=O)OC2 [MYCOPHENOLIC ACID],CL free,[1],9.32 mL/min/g
same,CL free,[2],57.8 µL/min/mg
same,fraction unbound at 1 µM,[3],0.71
same,CL renal,[4],14.4 mL/day/kg
same,Ratio,[5],0.128
same,CLhep predicted,[6],3.97 mL/min/kg
same,clearance,[7],2.49 mL/min/kg
same,Drug metabolism,Liver microsome [8],0.95
same,Ratio,[9],0.078
same,Ratio,[10],4.7
same,Ratio,[11],14.8
same,Drug metabolism,Liver microsome [12],0.95
same,fraction unbound at 1 µM,[13],0.18
same,fraction unbound at 1 µM,[14],0.83
same,CLhep predicted,[15],3.97 mL/min/kg
same,CL free,[16],0.292 mL/min/g
same,CL free,[17],11.8 µL/min/mg
same,Ratio,[18],15.4
same,fraction unbound,[19],0.01
same,CL free,Liver microsome [20],78.2 µL/min/mg
same,CL free,[21],17.6 mL/min/g
same,CL free,Liver microsome [22],233 µL/min/mg
same,CL free,[23],0.244 mL/min/g
same,Ratio,[24],1.89
same,CL free,[25],3.13 mL/min/g
same,Ratio,[26],1.2
same,CL free,[27],3.75 mL/min/g
same,blood plasma ratio,[28],0.6
same,fraction unbound at 1 µM,[29],0.91
same,Ratio,[30],4.9
same,CL free,[31],293 µL/min/mg
same,CL free,[32],1370 µL/min/mg
